Bioassay records (PubChem)
Compounds with a hit are over-represented: about 4% of the library has one in this group of screens.
MPTP inh – blocks calcium-induced mitochondrial swelling; isolated mouse mitochondria, Ca2+ swelling absorbance, 30 min; inhibition, % at 10 µM; actives 1.4% (n = 360,000);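 active = inhibition of 50% or more, scaled per plate between neutral and stimulator controls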;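 also: 0% = DMSO wells given calcium and 100% = 1 mM EGTA wells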
TAAR1 agonist – agonists of human TAAR1; CHO RD-HGA16 TAAR1, Fluo-8 calcium fluorescence; vehicle wells 0%, saturating PEA agonist 100%; Q96RJ0; activation, % at 3 µM; actives 0.99% (n = 360,000);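 active = activation above the mean activation of all test compounds in the run plus 3 SD, cut at about 38% in these data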
Target sequence (Q96RJ0 whole entry, looked up): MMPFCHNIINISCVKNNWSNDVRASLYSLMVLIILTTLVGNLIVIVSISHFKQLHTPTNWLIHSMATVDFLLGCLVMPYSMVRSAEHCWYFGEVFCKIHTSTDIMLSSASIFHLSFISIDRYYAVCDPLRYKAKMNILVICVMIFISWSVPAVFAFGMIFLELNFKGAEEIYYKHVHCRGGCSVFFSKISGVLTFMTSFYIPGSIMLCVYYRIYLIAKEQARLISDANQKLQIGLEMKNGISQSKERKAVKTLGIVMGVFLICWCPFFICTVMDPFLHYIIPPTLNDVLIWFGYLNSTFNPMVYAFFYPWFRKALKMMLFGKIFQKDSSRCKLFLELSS
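Assay system: CHO-derived RD-HGA16 cells with stable Gα16 and human TAAR1; timing: 17-24 h seeding, 75 min 37 °C dye, 30 min RT; read-out: % activation from peak over basal fluorescence ratio, DMSO-to-PEA scaled; measured by: kinetic Fluo-8 calcium fluorescence; benchmarks: low control DMSO, high control PEA (EC100); doses: 3 µM single concentration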
GPR7 antag – human neuropeptides B/W receptor 1 antagonism. actives 1.1% (n = 290,000). inhibition, % at 4.4 µM. GPR7-expressing cells, fluorescence antagonist assay; in the data active = inhibition above about 16%, passing the limit was not always enough;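 also: cells stimulated with the agonist NPW; 0% = agonist with vehicle and 100% = vehicle without agonist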
TAAR1 antag – human TAAR1 antagonism; inhibition, % at 3 µM; Q96RJ0; AID 624466; CHO RD-HGA16 TAAR1, Fluo-8 calcium fluorescence, antagonist; actives 1.5% (n = 360,000);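 active = inhibition above a per-plate cutoff, the mean inhibition of test compounds on that plate plus 3 SD, cut at about 49% in these data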;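 also: 0% = DMSO plus EC80 beta-PEA response and 100% = DMSO alone without agonist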
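Material: RD-HGA16 CHO cells with stable hTAAR1 and Gα16; Dosing: single nominal final test compound concentration of 3 µM; Schedule: seeding 17-24 h prior, 75-min 37 °C, 30-min RT dye loading; Detection: kinetic Fluo-8 calcium fluorescence measurement; Measure: % inhibition from peak post-agonist over basal fluorescence ratio; Benchmarks: vehicle and agonist controls.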
DAGLB inhibitor – diacylglycerol lipase beta (human) inhibition; Q8NCG7; HEK293T DAGLB membrane lysate, EnzChek fluorogenic substrate; inhibition, % at 5.17 µM; actives 0.059% (n = 340,000); AID 504411; in the data active = inhibition above about 34%;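 also: 0% = enzyme with vehicle and 100% = wells lacking enzyme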
MPTP counter – Rhodamine 123 counter-screen of mitochondrial pore hits; actives 78% (n = 5,000); inhibition, % at 10 µM; AID 624504; shares compounds with MPTP inh; isolated mitochondria, membrane potential, Rhodamine 123 fluorescence; in the data active = inhibition above about 22%;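 also: 0% = DMSO vehicle and 100% = positive control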
MPTP swell DR – MPTP inhibition, dose response swelling confirmation; shares compounds with MPTP inh; isolated mitochondria swelling, absorbance; IC50, µM; actives 58% (n = 780); AID 651561; in the data active = IC50 below about 20 µM
MPTP counter DR – active in counter-screen for permeability transition pore inhibitors | shares compounds with MPTP inh | isolated mitochondria counterscreen, fluorescence read-out | IC50, µM | actives 49% (n = 780); in the data active = IC50 below about 80 µM
The depositor's hits bear a star; nt = not tested or not shown.

SMILES	MPTP inh	TAAR1 agonist	GPR7 antag	TAAR1 antag	DAGLB inhibitor	MPTP counter	others
COc1ccc(-c2cc3ccccc3n2CC(O)CN2CCCCC2)cc1 (stereo unspecified)	1	5	-15	-26	0	nt
CCCc1cc(=O)oc2cc(OCc3cc(OC)c(OC)c(OC)c3)c(Cl)cc12	9	14	13	-3	1	nt
Cc1cccc(OCCC(=O)OCC(=O)N2c3ccccc3NC(=O)C2(C)C)c1	-1	12	nt	41	-2	nt
O=C(Nc1ccc(Cl)cc1)Nc1nnc(CSCc2ccccc2)s1	97*	2	-13	-9	0	60*
O=C(Nc1ccc([N+](=O)[O-])cc1)Nc1ccon1	58*	10	26	16	0	99*
O=C(NCc1ccco1)Nc1ccc(OC(F)(F)F)cc1	52*	0	-15	6	-3	80*
CC(C)(C)CC(C)(C)NCC(O)COc1c(F)cc(Br)cc1F (stereo unspecified)	102*	47*	15	4	-3	-8	MPTP swell DR=7.1*;MPTP counter DR=57*
CC1Oc2ccccc2C=C1/C=N/NC(=O)c1ccccc1O (stereo unspecified)	90*	12	9	-6	1	72*
CN(Cc1ccc(Cl)cc1Cl)C(=O)C1CC(=O)N(Cc2ccco2)C1 (stereo unspecified)	-1	2	nt	-14	-5	nt
CCN(CC)S(=O)(=O)c1ccc(N2CCOCC2)c(NC(=O)c2ccc3ccccc3c2)c1	0	-1	-7	-11	-4	nt
CSc1cccc(NC(=S)N2CCCN(Cc3ccccc3F)C2)c1	69*	9	-3	22	0	81*
C[C@H]1CNC(=O)c2c(C(=O)N3CCN(C(=O)OC(C)(C)C)CC3)ncn21	0	0	nt	12	nt	nt
O=C(COc1ccc2ccccc2c1Br)Nc1ccncc1	92*	11	14	-10	-3	82*
O=C(C(=O)N1CCC(CNS(=O)(=O)c2ccc(C(F)(F)F)cc2)CC1)c1cccs1	nt	7	nt	-6	nt	nt
O=C(NCc1ccc(C(F)(F)F)cc1)c1ccc(-c2ccc(F)c(F)c2)c2ccoc12	2	1	nt	3	nt	nt
CCC[C@H]1CN(c2ccccc2)C(=O)[C@@H]1CC(=O)Nc1ccc(Br)cc1	0	1	nt	2	0	nt
COc1ccc(-c2csc(NC(=O)c3ccccc3NS(=O)(=O)c3ccc(C)cc3)n2)cc1	104*	4	27*	47	11	6
CCCCCCCCN1C(=O)[C@@H](CC(=O)NCCC(C)C)C[C@@]2(C(=O)OC)C1=C[C@H](C1CCCC1)O[C@@H]2C	nt	-1	nt	-29	nt	nt
Cc1cc(Br)ccc1NC(=S)Nc1cccc([N+](=O)[O-])c1	97*	9	1	11	1	91*
CC(C)Sc1cc(N2CCCC2)nc(-c2ccccc2)n1	1	36	-1	-14	-11	nt
Cc1ccc(C2C(C#N)=C(N)SC(N)=C2C#N)cc1	54*	50*	-11	48	-6	67*
Cc1ccc(NC(=O)CSc2ccccc2NC(=O)c2cccc(Cl)c2)cc1Cl	80*	0	-5	3	-2	-5	MPTP swell DR=>100;MPTP counter DR=6.3*
O=c1cc(-c2ccc([N+](=O)[O-])cc2)nc2cc(-c3ccc(F)cc3)[nH]n12	89*	2	-8	-18	9	-10	MPTP swell DR=>100;MPTP counter DR=28*
CCCc1cc(=O)oc2cc(C)cc(OCC(=O)NCc3cccnc3)c12	0	1	-5	-33	3	nt
O=C(CSc1nc2ccccc2s1)NNC(=S)Nc1ccc(Cl)cc1	93*	3	5	8	4	86*
C=CCn1c(NC(=O)c2ccccc2Cl)c(C#N)c2nc3ccccc3nc21	74*	16	1	18	1	79*
O=C(NC1CCCC1)c1cccc2c1C(=O)c1ccc(/C=C/c3ccccc3)cc1S2(=O)=O	-1	10	nt	40	0	nt
COc1cc(OC)c(C2CC(=O)N3CN(C)CSC3=C2C#N)cc1OC (stereo unspecified)	0	8	-11	-27	-1	nt
